Assay [1] has as its target T1, Nitric oxide synthase 1 (Rattus norvegicus, UniProt P29476). In words: Inhibitory concentration tested against neuronal nitric oxide synthase (nNOS ) from rat cerebellum. The class given is tissue-based.
Assay [2] deals with T2, Nitric oxide synthase 3 (Bos taurus) (UniProt P29473).
T2 sequence (whole entry): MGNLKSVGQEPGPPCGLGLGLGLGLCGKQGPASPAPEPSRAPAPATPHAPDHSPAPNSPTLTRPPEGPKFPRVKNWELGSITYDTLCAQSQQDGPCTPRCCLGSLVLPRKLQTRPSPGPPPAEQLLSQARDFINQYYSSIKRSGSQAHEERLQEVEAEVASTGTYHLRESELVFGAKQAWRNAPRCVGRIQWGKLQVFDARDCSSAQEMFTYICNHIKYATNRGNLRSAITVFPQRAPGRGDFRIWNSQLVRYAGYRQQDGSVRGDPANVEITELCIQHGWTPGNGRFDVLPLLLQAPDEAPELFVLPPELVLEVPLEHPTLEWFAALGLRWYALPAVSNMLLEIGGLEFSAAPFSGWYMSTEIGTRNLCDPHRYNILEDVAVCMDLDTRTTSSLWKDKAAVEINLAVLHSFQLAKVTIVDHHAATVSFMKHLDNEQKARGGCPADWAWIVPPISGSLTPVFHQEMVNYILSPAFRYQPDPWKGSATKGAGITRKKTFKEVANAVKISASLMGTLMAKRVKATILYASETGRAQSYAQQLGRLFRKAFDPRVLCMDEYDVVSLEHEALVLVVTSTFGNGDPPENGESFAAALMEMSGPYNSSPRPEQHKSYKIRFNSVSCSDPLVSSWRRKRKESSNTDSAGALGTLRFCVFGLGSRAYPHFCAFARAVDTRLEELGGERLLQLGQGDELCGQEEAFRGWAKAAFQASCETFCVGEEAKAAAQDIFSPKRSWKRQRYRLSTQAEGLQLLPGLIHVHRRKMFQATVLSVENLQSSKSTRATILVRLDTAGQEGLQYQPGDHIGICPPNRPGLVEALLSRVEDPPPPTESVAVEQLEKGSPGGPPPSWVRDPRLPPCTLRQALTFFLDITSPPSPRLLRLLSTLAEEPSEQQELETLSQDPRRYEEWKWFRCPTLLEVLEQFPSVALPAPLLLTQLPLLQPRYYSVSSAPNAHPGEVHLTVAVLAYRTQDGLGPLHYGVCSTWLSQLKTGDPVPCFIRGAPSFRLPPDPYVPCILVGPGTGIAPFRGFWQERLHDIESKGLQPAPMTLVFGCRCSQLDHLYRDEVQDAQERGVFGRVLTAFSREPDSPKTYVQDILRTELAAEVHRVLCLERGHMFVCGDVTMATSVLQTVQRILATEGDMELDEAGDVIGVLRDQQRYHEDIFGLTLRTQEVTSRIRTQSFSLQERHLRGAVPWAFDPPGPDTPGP
The assay is described as follows: Selectivity ratio for inhibition of Endothelial Nitric oxide synthase to that of Neuronal Nitric oxide synthase in rat. Put shortly:
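Ratio of inhibitory activity on the two constitutive NOS isoforms, eNOS and nNOS. Inhibition on each isoform was measured as the effect on NOS conversion of [3H]L-arginine to [3H]L-citrulline.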

In assay [3] the target is T3, Nitric oxide synthase 3 (Bos taurus, UniProt P29473).
T3 sequence (P29473 whole entry): T2 sequence (whole entry)
In words: Inhibitory concentration tested against bovine endothelial nitric oxide synthase (eNOS). Put shortly:
(§1)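 NOS activity measured as enzymatic conversion of [3H]L-arginine into [3H]L-citrulline; inhibition taken as the reduction of this conversion. Both constitutive isoforms (neuronal and endothelial) were assayed, and the nNOS/eNOS selectivity was calculated from the two results.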

The species named for assay [4] is Rattus norvegicus. In words: Antioxidant potency of compound was assessed for their ability to inhibit [Fe2+] induced lipid peroxidation in rat brain microsomes; Not active. The class given is functional.
For assay [5], the species on record is Rattus norvegicus. The assay is described as follows: Antioxidant potency of compound was assessed for their ability to inhibit [Fe2+] induced lipid peroxidation in rat brain microsomes. Format: functional.
Assay [6] concerns the target T1, Nitric oxide synthase 1. The assay is described as follows: Inhibitory concentration tested against neuronal nitric oxide synthase (nNOS ) from rat cerebellum; Not active. Format: tissue-based. Put shortly: as §1
Assay [7] has as its target T3, Nitric oxide synthase 3. In words: Inhibitory concentration tested against bovine endothelial nitric oxide synthase (eNOS); Not active. Put shortly:
as §1

As a reminder, the IC50 is the concentration that gives 50% inhibition. A higher IC50 goes with a need for much substance.

T1 sequence (P29476 whole entry): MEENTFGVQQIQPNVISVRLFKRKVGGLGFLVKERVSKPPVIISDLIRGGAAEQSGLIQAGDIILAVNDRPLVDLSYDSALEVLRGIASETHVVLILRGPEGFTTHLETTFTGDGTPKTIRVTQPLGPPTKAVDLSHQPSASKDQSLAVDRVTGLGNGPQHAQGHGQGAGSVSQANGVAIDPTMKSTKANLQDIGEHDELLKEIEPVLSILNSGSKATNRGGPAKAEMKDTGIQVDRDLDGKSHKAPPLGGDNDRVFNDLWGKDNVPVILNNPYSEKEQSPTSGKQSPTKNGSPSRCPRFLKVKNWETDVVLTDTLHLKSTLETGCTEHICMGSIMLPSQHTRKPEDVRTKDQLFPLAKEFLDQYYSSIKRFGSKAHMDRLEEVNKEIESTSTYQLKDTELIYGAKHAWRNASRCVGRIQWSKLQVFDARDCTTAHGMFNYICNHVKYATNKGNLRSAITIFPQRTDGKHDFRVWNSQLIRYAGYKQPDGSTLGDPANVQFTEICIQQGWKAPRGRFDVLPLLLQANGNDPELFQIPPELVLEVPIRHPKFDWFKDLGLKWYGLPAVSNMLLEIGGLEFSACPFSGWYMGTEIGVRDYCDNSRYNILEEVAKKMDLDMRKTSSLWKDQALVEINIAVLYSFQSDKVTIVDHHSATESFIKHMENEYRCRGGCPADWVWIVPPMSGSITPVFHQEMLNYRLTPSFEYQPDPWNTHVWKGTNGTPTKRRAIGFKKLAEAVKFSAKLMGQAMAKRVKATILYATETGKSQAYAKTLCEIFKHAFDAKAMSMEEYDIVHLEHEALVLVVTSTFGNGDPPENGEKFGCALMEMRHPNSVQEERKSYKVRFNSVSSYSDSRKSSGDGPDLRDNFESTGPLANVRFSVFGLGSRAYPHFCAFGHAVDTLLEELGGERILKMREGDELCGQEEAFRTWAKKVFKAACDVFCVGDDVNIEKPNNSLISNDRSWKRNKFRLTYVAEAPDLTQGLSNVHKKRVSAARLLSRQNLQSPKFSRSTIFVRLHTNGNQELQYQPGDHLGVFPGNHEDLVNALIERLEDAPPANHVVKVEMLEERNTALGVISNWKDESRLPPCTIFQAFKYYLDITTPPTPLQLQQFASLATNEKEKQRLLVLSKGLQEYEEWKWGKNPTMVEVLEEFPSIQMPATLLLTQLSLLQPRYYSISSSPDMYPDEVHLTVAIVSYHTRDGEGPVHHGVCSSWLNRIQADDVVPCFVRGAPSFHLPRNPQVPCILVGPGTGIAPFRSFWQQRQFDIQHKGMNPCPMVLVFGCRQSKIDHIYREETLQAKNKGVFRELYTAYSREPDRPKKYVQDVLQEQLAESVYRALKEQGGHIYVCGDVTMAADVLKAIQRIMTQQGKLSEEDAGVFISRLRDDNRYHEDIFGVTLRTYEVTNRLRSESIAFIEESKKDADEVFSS

For `N/C(=N/c1ccc(N)cc1)c1cccs1`, the IC50 in assay [1] was 18 µM; in assay [3], > 100 µM. For the same compound, the Selectivity ratio in assay [2] is > 5.5.

As to `N=C(Nc1cccc(CN)c1)c1cccs1`, the IC50 in assay [1] was 0.05 µM; in assay [3], 24.2 µM. In addition, the Selectivity ratio in assay [2] amounted to 484.

As to `CC(C)(C)c1cc(CCNCc2cccc(N=C(N)c3cccs3)c2)cc(C(C)(C)C)c1O`, the IC50 in assay [1] was 1.4 µM; in assay [3], 15.5 µM.

In the case of `Cl.Cl.Cl.N=C(Nc1ccc(CCNCc2cccc(Cl)c2)cc1)c1cccs1`, the half-inhibitory concentration (IC50) is 0.12 µM in assay [1], “Not Active” in assay [4] and 7.2 µM in assay [3]. Besides, the Selectivity ratio in assay [2] came to 60.

Turning to `CC(C)(C)c1cc(CCNCc2cccc(NC(=N)c3cccs3)c2)cc(C(C)(C)C)c1O`, in assay [2], the Selectivity ratio stood at 11.1. In assay [5], this compound registered an IC50 of 2.4 µM.

For the compound `Cc1cc(C(C)(C)C)c(O)c(C(C)(C)C)c1` [BUTYLATED HYDROXYTOLUENE], the IC50 entry in assay [6] is “Not Active”; in assay [7] it was “Not Active”; in assay [5], 32.5 µM.

For the compound `N=C(Nc1ccc(CN)cc1)c1cccs1`, the IC50 turned out to be 0.2 µM in assay [1] and 37.1 µM in assay [3]. In assay [2], the Selectivity ratio was 195.

On to `N=C(Nc1ccccc1)c1cccs1`, for which the figures for the IC50 in assay [1] and in assay [3] were 2.2 µM and 13.9 µM, respectively. In assay [2], the Selectivity ratio amounted to 6.3.

Take `CC(C)c1cc(CCCNCc2cccc(NC(=N)c3cccs3)c2)cc(C(C)C)c1O`: the values for the IC50 in assay [1], in assay [5] and in assay [3] were 0.12 µM, 0.4 µM and 8.1 µM, respectively. In addition, the Selectivity ratio in assay [2] was found to be 67.5.

For `CC(C)(C)c1cc(CCCNCc2cccc(NC(=N)c3cccs3)c2)cc(C(C)(C)C)c1O`, the IC50 in assay [1] was 0.47 µM; in assay [5], 0.4 µM; in assay [3], 4.9 µM. The Selectivity ratio in assay [2] worked out at 10.4.

Turning to `CC(C)(C)c1cc(CNCc2cccc(NC(=N)c3cccs3)c2)cc(C(C)(C)C)c1O`, the IC50 is 1.6 µM in assay [1], 4.9 µM in assay [5] and 15.7 µM in assay [3]. The Selectivity ratio in assay [2] came to 9.8.

Consider `N=C(Nc1ccc(CCN)cc1)c1cccs1`, for which the IC50 in assay [1] was 0.08 µM; in assay [3], 25 µM. Besides, the Selectivity ratio in assay [2] is 312.

Source of the values: ChEMBL document CHEMBL1136261, “Novel inhibitors of neuronal nitric oxide synthase with potent antioxidant properties” (Bioorg Med Chem Lett, 2003).
